Source: PubChem (several laboratories)
Arrestin-AP2 inh: human beta-arrestin and AP2 interaction inhibition | AID 504490 | 0.31% of 340,000 active | FITC-arrestin peptide / GST-AP2 beads, flow cytometry; AP2 beta2 appendage carries R879A mutation | inhibition, % at 10 µM;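 active = inhibition above a set limit, near 3 SD of compounds lacking own fluorescence, cut at about 54% in these data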;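 note: plate controls were DMSO wells for no effect and 5 µM unlabelled arrestin peptide for full effect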
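Material – GST-tagged AP2 beta2-adaptin appendage (R879A) on 4 µm glutathione beads · Probe or stimulus – fluorescein-tagged arrestin peptide at 50 nM final · Timing – 12 min plus 1 h, RT · Detection – bead flow cytometry, FITC channel · Read-out basis – inhibition as reduced fluorescein signal on beads, percent · Medium – PBS plus Tween 20 (0.05%) and BSA (0.1%)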
FAS TE block: inhibitors of human fatty acid synthase thioesterase domain; P49327; recombinant FAS-TE, OMFH fluorogenic substrate, fluorescence endpoint; inhibition, % at 15 µM; 0.67% of 360,000 active; AID 602261;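 active = compounds whose normalised, plate-corrected inhibition of enzyme fluorescence in the single-dose primary screen is 50% or more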;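 note: 0% = DMSO with enzyme and 100% = substrate without enzyme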
iPSC survival up: enhancers of human iPSC single-cell survival. hiPSC single-cell survival, ATPlite luminescence; 100% = ROCK inhibitor wells, 0% = DMSO. survival enhancement, % at 20 µM. 0.044% of 360,000 active. AID 602274; in the data active = survival enhancement above about 18%;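 note: cells exposed to compounds for 16 hours before the ATP read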
SENP1 inh: blocks the human SENP1 SUMO protease catalytic domain; recombinant SENP1 catalytic domain, CyPet-SUMO1-YPet FRET cleavage; inhibition, % at 10 µM; 0.21% of 360,000 active;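 active = inhibition at least 30% at 10 µM, raw YFP signal under a set limit, fluorescence ratio 0.5 to 1.5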;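 note: 0% = enzyme with DMSO and 100% = no enzyme wells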
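material = recombinant human SENP1 catalytic domain, His6-tagged | quantity = 20 pM enzyme | reagent = 25 nM SUMO1 FRET substrate | compound dosing = 10 µM single point, 0.5% DMSO | timing = 50 min enzyme reaction, room temperature, light-protected | detection = FRET, CFP and YFP emission | control set = no-enzyme low, enzyme-DMSO high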
GRIN3A LBD mod: modulates the human NR3A ligand-binding domain | NR3A LBD differential scanning fluorimetry, Tm shift; 0% = protein alone, 100% = glycine-bound protein | Tm shift relative to glycine control, % at 25 µM | 2.5% of 340,000 active;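 active = melting temperature shift of at least 10% of the positive control shift, at one fixed dose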
H9c2 protect: myocardial damage modulation in H9c2 cells; H9c2 cardiomyocytes, H2O2 injury protection, ATPLite, 2 h; protection from H2O2 cell death, % at 20 µM; 0.63% of 360,000 active; AID 588492;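 active = compounds giving at least 50% protection of heart cells from peroxide-induced death in the single-dose screen, raw or plate-pattern-corrected value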;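 note: 0% = DMSO wells with peroxide and 100% = DMSO wells without peroxide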
Arr AP2 CP1: inhibitors of human beta-arrestin and AP2 interaction | inhibition, % at 10 µM | shares compounds with Arrestin-AP2 inh | 2% of 1,300 active | GST-AP2 beads, FITC arrestin peptide binding, flow cytometry; GST-fused beta2-adaptin appendage, R879A mutant;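 active = inhibition above a set limit, roughly 3 SD of non-fluorescent compound noise, cut at about 38% in these data; inactive = inhibition at or below that limit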;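 note: loss of bead fluorescence from 50 nM FITC arrestin peptide bound to appendage; 0% = negative control wells and 100% = excess unlabelled arrestin peptide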
Target sequence (P63010 whole entry, looked up, the tested form may be a part, one chain of several): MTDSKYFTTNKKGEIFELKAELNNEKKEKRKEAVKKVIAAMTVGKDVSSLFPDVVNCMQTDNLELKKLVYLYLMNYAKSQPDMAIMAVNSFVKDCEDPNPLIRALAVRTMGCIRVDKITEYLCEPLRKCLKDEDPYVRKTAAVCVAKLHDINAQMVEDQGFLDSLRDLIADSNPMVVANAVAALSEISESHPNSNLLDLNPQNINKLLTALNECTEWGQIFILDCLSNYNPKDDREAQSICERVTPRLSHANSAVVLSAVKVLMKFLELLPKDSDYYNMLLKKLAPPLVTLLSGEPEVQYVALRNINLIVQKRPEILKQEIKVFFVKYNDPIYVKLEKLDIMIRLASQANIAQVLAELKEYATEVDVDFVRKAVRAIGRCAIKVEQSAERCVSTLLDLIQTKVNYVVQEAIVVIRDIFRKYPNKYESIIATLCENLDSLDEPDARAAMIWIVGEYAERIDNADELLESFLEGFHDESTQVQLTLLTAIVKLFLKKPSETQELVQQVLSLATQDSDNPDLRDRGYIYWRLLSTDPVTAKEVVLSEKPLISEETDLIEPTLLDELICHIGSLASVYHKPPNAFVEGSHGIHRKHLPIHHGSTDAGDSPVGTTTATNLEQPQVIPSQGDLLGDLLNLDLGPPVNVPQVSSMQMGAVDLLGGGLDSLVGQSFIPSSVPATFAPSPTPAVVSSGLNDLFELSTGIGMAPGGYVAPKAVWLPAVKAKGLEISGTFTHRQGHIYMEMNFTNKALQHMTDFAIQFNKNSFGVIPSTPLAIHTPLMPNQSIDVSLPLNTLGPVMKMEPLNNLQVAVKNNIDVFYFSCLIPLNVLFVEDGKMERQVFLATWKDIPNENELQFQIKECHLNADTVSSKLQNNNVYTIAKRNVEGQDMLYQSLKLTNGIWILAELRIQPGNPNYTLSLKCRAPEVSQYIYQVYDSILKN
GST GSH counter: disrupts GST binding to glutathione beads, arrestin-AP2 artifact | inhibition, % at 10 µM | GST-fluorescein binding to GSH beads, fluorescence, counter-screen | AID 588338 | 2% of 1,300 active | shares compounds with Arrestin-AP2 inh;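 active = inhibition above 50%, about 3 SD of the inhibition seen with non-fluorescent compounds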;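 note: fluorescein maleimide labelled GST captured on 4 micron glutathione beads; higher means more loss of bead fluorescence from quenching or blocked binding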
* = called active by the depositor; x = no result given. The list is not random: actives were taken first. Their share in the collection is about 4%.

SMILES	Arrestin-AP2 inh	FAS TE block	iPSC survival up	SENP1 inh	GRIN3A LBD mod	H9c2 protect	Arr AP2 CP1	GST GSH counter
CCN(CC)C(=O)C1=C(C)N(Cc2ccc(OC)cc2)C(=O)C(CC(=O)NCCN2CCOCC2)C1 (centres undefined)	x	-7	3	1	x	7	x	x
CCCCNC(=O)c1nc(-c2cccs2)oc1-c1ccc(Cl)cc1	x	x	x	1	x	x	x	x
O=C(NNC(=O)c1cccs1)Nc1cccc(Cl)c1	28	0	-3	4	1	4	x	x
O=c1[nH]nc2c3ccccc3occ1-2	x	x	x	4	x	x	x	x
CCCCNC(=O)Nc1ccc(Br)cn1	-1	-5	8	1	0	14	x	x
CCc1nnc(SCC(=O)Nc2ccc(C(C)=O)cc2)nc1CC	83*	-9	0	0	-1	0	18	1
CSCCC(NS(=O)(=O)c1ccccc1F)C(=O)NCC(C)(C)N1CCOCC1 (centres undefined)	56*	-10	2	1	2	0	4	1
O=C(NCc1ccccc1F)c1ccc(S(=O)(=O)NCc2ccco2)cc1	-19	2	0	0	-1	-1	x	x
O=C(Nc1cnccn1)Nc1ccccc1F	-14	-7	0	2	1	4	-6	2
c1ccc2c(c1)c1ccccc1n2CN1CCOCC1	83*	-1	0	0	1	8	-1	-9
COC(=O)c1cc(NC(=O)C2COc3ccccc3O2)ccc1Cl (centres undefined)	-6	18	2	0	-1	-7	x	x
Cn1cc(-c2csc(C(O)c3ccccc3)n2)cn1 (centres undefined)	x	-11	-4	2	x	5	x	x
COc1ccc(C(=O)Nc2cc3c(cc2N2CCOCC2)n(C)c(=O)n3C)cc1OC	2	-4	1	-1	-6	6	-20	-13
O=C(CCCn1c(SCc2ccccc2F)nc2ccccc2c1=O)NCC1CCCO1 (centres undefined)	-24	4	0	1	0	-3	x	x
CN(C)c1ncc(C2=C(Cl)C(=O)C(N3CCCC3)=C(Cl)C2=O)s1	88*	46	0	-3	-6	-17	77*	27
CCOC(=O)C1=CCC(c2cc3ccc(OC)cc3n2C(=O)OC(C)(C)C)NC1 (centres undefined)	x	x	x	-43	x	x	x	x
CCOc1ccc(S(=O)(=O)N2CCN(CC)CC2)cc1NC(=O)c1ccccc1F	1	4	0	-1	-1	1	6	2
COCC(C)n1c(SCC(=O)NC(=O)Nc2ccc3c(c2)OCCO3)nc2ccccc2c1=O (centres undefined)	56*	12	0	1	2	-2	8	-11
O=C1NC(=S)N/C1=C/C=C/c1ccccc1	106*	-3	1	1	-25	-4	-9	2
CCCCc1cc(=O)oc2cc(C)cc(OC(C)C(=O)NCc3ccncc3)c12 (centres undefined)	67*	6	0	0	-1	13	-6	-5
CCOC(=O)C1CCN(c2cc3c(cc2NC(=O)c2ccccc2F)n(C)c(=O)n3C)CC1	34	-7	0	-10	-3	20	-10	6
COC(=O)c1c(C)[nH]c(C(=O)OC(C)C(=O)NC2CCCCC2C)c1C (centres undefined)	x	-6	-1	-5	x	0	x	x
CC(=O)c1nn(-c2ccccc2)cc1C(=O)c1ccc(Br)cc1	104*	0	0	0	-1	-4	-6	-9
O=C(Nc1ccc(F)cc1)Nc1cnccn1	4	-6	0	0	1	-2	2	-5
CCOc1ccc(CCN2C(=S)N([C@@H](Cc3ccc(O)cc3)CN3CCC[C@@H]3CN3C(=S)NC[C@@H]3Cc3ccccc3)C[C@@H]2Cc2ccc(O)cc2)cc1	x	-88	-1	0	x	-3	x	x
SMILES	Arrestin-AP2 inh	FAS TE block	iPSC survival up	SENP1 inh	GRIN3A LBD mod	H9c2 protect	Arr AP2 CP1	GST GSH counter
CCOc1cc(C(=O)Nc2cc3c(cc2N2CCOCC2)n(C)c(=O)n3C)cc(OCC)c1OCC	-7	-11	0	3	-2	1	-4	-7
Cc1nc(Nc2ccc(Cl)cc2)c2oc3ccccc3c2n1	5	10	0	3	x	0	x	x
O=C(c1ccc(S(=O)(=O)NCc2ccco2)cc1)N1CCN(Cc2ccccc2)CC1	59*	-1	0	2	-2	4	4	-6
CC(C)c1ccc(C(=O)OCC(=O)c2c(N)n(C)c(=O)n(C)c2=O)cc1	20	2	-1	0	-10	-2	18	3
COc1ccccc1C(=O)NC(=O)COC(=O)c1nc2nc(C)cc(C)n2n1	60*	-10	0	0	0	4	4	-7
CC(=O)c1ccc(N2CCN(C(=O)c3ccc(S(=O)(=O)NCc4ccco4)cc3)CC2)cc1	-9	-4	-2	1	-10	-4	3	-5
CN1CC(O)(C(O)C(O)C(O)CO)SC1=S (centres undefined)	x	-6	-2	1	x	-1	x	x
Cc1ccc2c(c1)N(C(=O)CCC(=O)N1CCOCC1)CCO2	0	-3	0	2	0	0	x	x
Cc1cc(C(=O)Nn2cnc3ccccc3c2=O)ccc1[N+](=O)[O-]	54*	-2	0	2	-1	8	2	3
O=C(CCNC(=O)c1ccc(Cl)cc1)NCCC1=CCCCC1	64*	17	1	-2	0	-1	-10	-4
COc1cc(/C=N/NC(=O)c2ccccc2)ccc1O	-4	-7	2	2	2	2	x	x
CCCCN(C)c1c(C)nc2ccc(C(=O)N(C)Cc3ccco3)cn12	x	1	2	-23	x	0	x	x
COc1ccc(NC(=O)CC(C)CC(=O)NCc2ccccc2)c(OC)c1 (centres undefined)	62*	-2	0	2	-1	4	0	0
OC(C#Cc1ccccn1)c1cccs1 (centres undefined)	99*	-21	-3	-30	0	-30	-6	-1
